# Experimental data as given in publication PMC7313255 (Biology of Reproduction, 2020).
# pKi: −log10 of the molar value. “And” between values parts separate entries of the source, which are not always exact repeats. Identical values can stand only once. Counter-ions that a name gives are not always drawn. Like-named read-outs stand apart in the source and are kept apart here. Positions of bridges follow the written chain, without caps; N, C: chain ends. Non-standard residues stand in square brackets, D forms with d. Residues, ends and D or L forms follow the SMILES beside them. Orn = NCCC[C@H](N)C(=O)O; Mpa = O=C(O)CCS
# Assays:
# [1] = cited from earlier work
# [2] = format: in vitro ADME, human
# Summary of the method: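 Term placentas (39–41 weeks, no chorioamnionitis) perfused ex vivo as double-sided open cotyledon at 36.5 °C; fetal flow 2 mL/min, maternal 10 mL/min. Test compound 1.2 µM (1 µg/mL) in perfusate with antipyrine 531 µM co-infused. Fetal venous samples at 1–120 min; Evans blue integrity check. LC-MS/MS for test compound, spectrophotometry for antipyrine; trapezoidal AUC ratio; mean ± SD.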
# [3] = sheep, epitheliochoral placenta; cited from earlier work
# [4] = biological target: cloned human V1AR; details: read-out: Ki (affinity), cloned human V1AR; two literature values; cited from earlier work
# [5] = Placental transfer in cynomolgus monkeys; format: in vivo, cynomolgus monkeys (Macaca fascicularis); details: cynomolgus monkey
# Summary of the method: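 Three pregnant monkeys, gestation day 150 ± 1. Test compound infused intravenously (saphenous vein) over 2 h to 300 µg/kg in 5 mL/kg, from a 10 mg/mL stock in 0.04 M acetate pH 4.3 diluted in saline. Maternal brachial plasma taken pre-dose, 1 and 2 h. Umbilical venous plasma and amniotic fluid taken at C-section under ketamine/xylazine. Plasma measured by RIA, amniotic fluid by LC-MS/MS; paired t-test.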
# [6] = cited from earlier work; remark: listed apart in the source
# [7] = system: oxytocin-induced uterine contractions; details: cited from earlier work
# [8] = up to 2.5 mg barusiban/kg body weight/day from day 85 of gestation until delivery; cited from earlier work
# [9] = system: vasopressin-induced contractions of isolated term-pregnant human myometrium; details: cited from earlier work
# [10] = quantitative whole-body autoradiography; format: in vivo; details: rat; all sampling times; limit of quantitation 40 pmoles/g; unpublished data
# [11] = quantitative whole-body autoradiography; format: in vivo; details: marmoset; normally below the limit of quantification; unpublished data
# [12] = Placental transfer in rabbits; format: in vivo, New Zealand white rabbits; details: rabbit
# Summary of the method: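 Pregnant rabbits (5–6 months, 3.0–4.4 kg) given the radiolabelled test compound by ear-vein bolus daily on gestation days 24–30: mean 3.01 mg/kg, 522 kBq/kg, in 0.9% saline. Three dams per time point killed by barbiturate at 10 min, 1, 3 and 10 h after dosing. Maternal ear-artery blood taken; from one fetus per sex, cardiac blood and tissues taken. Liquid scintillation counting; levels expressed as % of maternal peak.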
compound,measurement,setting,value
O=S(=O)([O-])[O-].[Mg+2] [MgSO4],placental transfer,[1]; in humans,up to 100%
"Cc1cc(=O)n(-c2ccccc2)n1C [antipyrine, reference compound]",transfer of antipyrine relative to barusiban,"[2]; human placental single cotyledon, comparator",approximately three times greater
CCOc1ccc(C[C@H]2NC(=O)CCSSC[C@@H](C(=O)N3CCC[C@H]3C(=O)N[C@@H](CCCN)C(=O)NCC(N)=O)NC(=O)[C@H](CC(N)=O)NC(=O)[C@H]([C@@H](C)O)NC(=O)[C@H]([C@@H](C)CC)NC2=O)cc1 [atosiban] ([Mpa][dY](Et)ITNCP[Orn]G-NH2; disulfide 1-6 (inferred); C-terminus assumed),placental transfer,"[1]; in vivo, pregnant women at term",12%
same,placental transfer,[3],could not be detected
same,pKi,[4],8.46 and 8.33
CC[C@@H](C)[C@@H]1NC(=O)[C@H]([C@@H](C)CC)NC(=O)[C@@H](Cc2c[nH]c3ccccc23)NC(=O)CCSCC[C@@H](C(=O)N(C)[C@H](CO)CCCN)NC(=O)[C@H](CC(N)=O)NC1=O [barusiban],increase of maternal plasma barusiban from 1 h to 2 h,[5]; individual values of two animals,40.4% and 54.6%
same,mean amniotic barusiban at C-section as % of the maternal plasma after 2 h,"[5]; iv infusion 2 h to 300 μg/kg, n = 3",1.9%
same,decrease of maternal plasma barusiban from 1 h to 2 h,[5]; third animal,5.0%
same,effect over the placebo group (women who did not deliver within 48 h),[6]; Phase II clinical trial,did not demonstrate a statistically significant effect
same,fetal and neonatal adverse events with maternal barusiban,"[6]; clinical study, did not differ from placebo",very low level of fetal and neonatal adverse events
same,reduction of induced uterine contractions compared with fenoterol,[7]; cynomolgus monkey,more effective than fenoterol
same,reduction of oxytocin-induced uterine contractions compared with atosiban,"[7]; pregnant cynomolgus monkey, action also longer lasting",more potent
same,effects in the mother or offspring,[8],no barusiban-related effects
same,AUC ratio of barusiban to antipyrine,"[2]; ex vivo perfused human cotyledon, mean of ratios ± SD, n = 13, SD",36 ± 11%
same,effect on vasopressin-induced contractions,[9],practically no effect
same,barusiban in the fetuses (QWBA),[10],< 40 pmol/g
same,radioactivity in fetal brain (QWBA),[11],< 12 pmoles/g tissue
same,barusiban level in other fetal tissues as % of the maternal blood,"[12]; 10 min post-dose, or less than LLOQ",< 1%
same,barusiban in most fetal tissue samples as % of the maternal peak blood level,"[12]; 1 h post-dose, or less than LLOQ",less than 1%
same,fetal blood barusiban as % of that after 10 min,[12]; 1 h post-dose,79.3%
same,fetal blood barusiban as % of the peak maternal level,[12]; 1 h post-dose,4.2%
same,fetal plasma barusiban as % of the peak maternal level,[12]; 1 h post-dose,5.0%
same,maternal blood barusiban as % of the maximum level,[12]; 1 h post-dose,32.8%
same,maternal plasma barusiban as % of the maximum level,[12]; 1 h post-dose,35.2%
same,maternal blood barusiban as % of its maximum level,[12]; 3 h post-dose,6.1%
same,maternal plasma barusiban as % of its maximum level,[12]; 3 h post-dose,7.9%
same,fetal adrenal barusiban as % of the maximal maternal blood level,"[12]; 10 h post-dose, one adrenal",12.0%
same,barusiban in all other fetal tissues as % of peak maternal blood level,"[12]; 10 h post-dose, or less than LLOQ",less than 1%
same,amniotic fluid barusiban as % of the maximal maternal blood level,[12]; 10 h post-dose,5.7%
same,fetal blood barusiban as % of initial maternal level,[12]; 10 h post-dose,less than 2%
same,fetal plasma barusiban as % of initial maternal level,[12]; 10 h post-dose,less than 3%
same,maternal blood barusiban as % of the first determination,[12]; 10 h post-dose,less than 1%
same,maternal plasma barusiban as % of the first determination,[12]; 10 h post-dose,less than 2%
CC(NCCc1ccc(O)cc1)C(O)c1ccc(O)cc1 (centres unmarked) [ritodrine hydrochloride],placental transfer,"[1]; in humans, long-term treatment",70%
same,placental transfer,"[1]; in humans, short-term treatment",26%
